Article PMC9299520 (Nature structural & molecular biology, 2022)

Key:
[1] = target: T1, 5-HT5AR (Homo sapiens, UniProt P47898); experiment: BRET2 Gi1-activation assay, WT 5-HT5AR; assay type: cell-based; details: normalized to % of 5-HT
[2] = test system: mutant 5-HT5AR; experiment: BRET2 Gi1-activation assay, mutant 5-HT5ARs; assay type: cell-based, human; details: for effect on Gi1 activation: mutants S204A and S204G
[3] = target: mutant 5-HT5AR (Homo sapiens, UniProt P47898, S204C); experiment: BRET2 Gi1-activation assay, mutant 5-HT5ARs; assay type: cell-based; details: mutant S204C
Sequence of mutant 5-HT5AR (Homo sapiens, UniProt P47898, S204C) (P47898 whole entry S204C): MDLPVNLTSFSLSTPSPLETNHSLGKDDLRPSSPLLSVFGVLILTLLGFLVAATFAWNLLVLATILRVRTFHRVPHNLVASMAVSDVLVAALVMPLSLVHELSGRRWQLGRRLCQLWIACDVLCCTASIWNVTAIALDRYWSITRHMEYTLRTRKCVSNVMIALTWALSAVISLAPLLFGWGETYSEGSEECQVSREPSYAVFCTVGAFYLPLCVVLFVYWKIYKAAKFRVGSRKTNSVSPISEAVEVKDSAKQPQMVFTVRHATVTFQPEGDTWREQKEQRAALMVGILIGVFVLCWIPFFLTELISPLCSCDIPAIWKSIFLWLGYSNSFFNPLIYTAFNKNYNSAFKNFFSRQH

[4] = target: mutant 5-HT5AR (Homo sapiens, UniProt P47898, A227L); experiment: BRET2 Gi1-activation assay, mutant 5-HT5ARs; assay type: cell-based; details: mutant A227L versus WT
Sequence of mutant 5-HT5AR (Homo sapiens, UniProt P47898, A227L) (P47898 whole entry A227L): as the sequence (P47898 whole entry S204C) above, with C204S, A227L counted along it

[5] = target: mutant 5-HT5AR (Homo sapiens, UniProt P47898, E305A); experiment: BRET2 Gi1-activation assay, mutant 5-HT5ARs; assay type: cell-based; details: mutant E305A
Sequence of mutant 5-HT5AR (Homo sapiens, UniProt P47898, E305A) (P47898 whole entry E305A): as the sequence (P47898 whole entry S204C) above, with C204S, E305A counted along it

[6] = target: T1, 5-HT5AR; experiment: BRET1 miniGi recruitment assay; assay type: cell-based; details: wild type 5-HT5AR
Outline: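 Transfected cells were plated after at least 24 h onto poly-lysine-coated plates in DMEM with 1% dialyzed FBS, at 40,000 cells/well, and left overnight. They were washed with HBSS/20 mM HEPES pH 7.4, then given coelenterazine h (5 μM final) and test compound dilutions with 0.3% BSA and 0.03% ascorbic acid. After 10 min at room temperature, emissions at 485 and 530 nm were read, and eYFP/Rluc BRET ratio was plotted against concentration.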

T1 sequence (P47898 whole entry): as the sequence (P47898 whole entry S204C) above, with C204S counted along it

Row | SMILES | agonist type for Gi signaling [1] | effect on Gi1 activation [2] | improvement of potency of Gi1 activation ([2]; {}) | effect on Gi1 activation [3] | increase of efficacy of Gi1 activation [4] | effect on activation of Gi1 signaling [5] | miniGi recruitment [6]
1 | CC[C@@H](CO)NC(=O)[C@@H]1C=C2c3cccc4[nH]cc(c34)C[C@H]2N(C)C1 [methylergometrine] | full agonist | – | – | – | – | – | –
2 | NCCc1c[nH]c2ccc(O)cc12 [5-HT, 5-hydroxytryptamine] | – | modest effects on both the potency and efficacy | more than 30 fold | severely affected | 20% | – | –
3 | NCCc1c[nH]c2ccc(C(N)=O)cc12 [5-CT, 5-carboxamidotryptamine] | full agonist | dramatically reduced the potency | – | severely affected | – | failed to show a large effect | unable to efficiently recruit miniGi
